Test results taken from ChEMBL document CHEMBL4732199, “Potent and orally bioavailable CDK8 inhibitors: Design, synthesis, structure-activity relationship analysis and biological evaluation” (Eur J Med Chem, 2021).
Active and inactive are the calls of the source. No cut-off for these calls is given here.

Key:
[1] = target: T1, Cyclin-dependent kinase 5/CDK5 activator 1 (Homo sapiens) (UniProt Q00535+Q15078); assay: Inhibition of CDK5/p25 (unknown origin) at 1 uM; assay type: protein-complex assay
T1 sequence (Q00535 whole entry): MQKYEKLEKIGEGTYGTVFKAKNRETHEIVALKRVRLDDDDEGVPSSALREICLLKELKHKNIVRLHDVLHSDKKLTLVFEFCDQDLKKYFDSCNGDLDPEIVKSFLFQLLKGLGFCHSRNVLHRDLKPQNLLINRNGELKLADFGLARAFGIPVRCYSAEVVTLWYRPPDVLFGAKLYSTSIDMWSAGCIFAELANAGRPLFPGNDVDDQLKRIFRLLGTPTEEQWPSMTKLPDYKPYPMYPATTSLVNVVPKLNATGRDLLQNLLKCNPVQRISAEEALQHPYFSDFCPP
T1 sequence (Q15078 99-307 partner limits assumed): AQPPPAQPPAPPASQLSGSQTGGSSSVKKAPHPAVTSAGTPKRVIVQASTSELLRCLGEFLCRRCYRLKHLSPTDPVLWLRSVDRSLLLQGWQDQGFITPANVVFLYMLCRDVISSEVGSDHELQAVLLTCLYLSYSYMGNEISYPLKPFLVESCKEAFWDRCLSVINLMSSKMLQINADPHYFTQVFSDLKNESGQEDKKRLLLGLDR
Summary of the method: (§1)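 Residual activity of each kinase with compound at 1 µM, measured in a contracted radioisotope-based kinase profiling assay and expressed as % kinase activity remaining.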

[2] = test system: MDA-MB-231; assay: Growth inhibition human MDA-MB-231 cells after 72 hrs by resazurin or MTT assay; assay type: functional
Summary of the method: (§2)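 Tumour cell lines kept in RPMI-1640, DMEM or MEM with 10% FBS at 37 °C, 5% CO2, mycoplasma-free. Exposure lasted 72 h. Viability was read by MTT for adherent solid-tumour lines and by resazurin for suspension leukaemia lines. GI50 came from nonlinear regression, given as mean ± standard deviation of at least two replicates unless stated otherwise.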

[3] = target: Cyclin-dependent kinase 14/Cyclin-Y (Homo sapiens) (UniProt O94921+Q8ND76); assay: Inhibition of CDK14/Cyclin Y (unknown origin) at 1 uM; assay type: protein-complex assay; summary of the method: as §1
[4] = target: Glycogen synthase kinase-3 beta (Homo sapiens, UniProt P49841); assay: Inhibition of human GSKbeta H350L mutant (2 to 3nd residues) using YRRAAVPPSPSLSRHSSPHQS(p) EDEEE as substrate incubated for 40 mins in presence of [gamma-33P]-ATP by scintillation counting method
Sequence of Glycogen synthase kinase-3 beta (P49841 whole entry): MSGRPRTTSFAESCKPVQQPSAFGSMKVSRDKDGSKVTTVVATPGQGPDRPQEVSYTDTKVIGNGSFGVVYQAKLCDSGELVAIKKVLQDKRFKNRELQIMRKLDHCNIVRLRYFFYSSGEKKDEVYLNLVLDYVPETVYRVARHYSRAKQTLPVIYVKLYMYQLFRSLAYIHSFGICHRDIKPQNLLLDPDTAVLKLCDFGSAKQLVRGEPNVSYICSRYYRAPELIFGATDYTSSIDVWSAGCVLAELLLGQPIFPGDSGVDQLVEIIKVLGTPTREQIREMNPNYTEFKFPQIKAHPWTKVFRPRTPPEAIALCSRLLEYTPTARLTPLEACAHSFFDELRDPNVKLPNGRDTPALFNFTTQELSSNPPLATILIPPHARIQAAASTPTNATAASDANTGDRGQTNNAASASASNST
Summary of the method: (§3)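 Outsourced radioisotope (HotSpot) kinase assay run by a contract lab, with ATP at the kinase's Km(ATP). The IC50 was converted to an apparent Ki by the Cheng-Prusoff equation, Ki = IC50/(1+[ATP]/Km(ATP)), using the experimentally determined Km(ATP).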

[5] = target: CDK9/cyclin T1 (Homo sapiens) (UniProt O60563+P50750); assay: Inhibition of CDK9/Cyclin T1 (unknown origin) at 1 uM relative to control; assay type: protein-complex assay; summary of the method: as §1
[6] = target: T2, Protein kinase C theta type (Homo sapiens, UniProt Q04759); assay: Inhibition of human full length PKCtheta using histone H1 as substrate incubated for 40 mins in presence of [gamma-33P]-ATP by scintillation counting method
Summary of the method: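 IC50 measured in a contracted radiometric kinase assay with ATP at the experimentally determined Km(ATP) of each kinase. Apparent Ki was derived by Cheng-Prusoff: Ki = IC50/(1+[ATP]/Km(ATP)).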
Target sequence in this assay (Q04759 whole entry): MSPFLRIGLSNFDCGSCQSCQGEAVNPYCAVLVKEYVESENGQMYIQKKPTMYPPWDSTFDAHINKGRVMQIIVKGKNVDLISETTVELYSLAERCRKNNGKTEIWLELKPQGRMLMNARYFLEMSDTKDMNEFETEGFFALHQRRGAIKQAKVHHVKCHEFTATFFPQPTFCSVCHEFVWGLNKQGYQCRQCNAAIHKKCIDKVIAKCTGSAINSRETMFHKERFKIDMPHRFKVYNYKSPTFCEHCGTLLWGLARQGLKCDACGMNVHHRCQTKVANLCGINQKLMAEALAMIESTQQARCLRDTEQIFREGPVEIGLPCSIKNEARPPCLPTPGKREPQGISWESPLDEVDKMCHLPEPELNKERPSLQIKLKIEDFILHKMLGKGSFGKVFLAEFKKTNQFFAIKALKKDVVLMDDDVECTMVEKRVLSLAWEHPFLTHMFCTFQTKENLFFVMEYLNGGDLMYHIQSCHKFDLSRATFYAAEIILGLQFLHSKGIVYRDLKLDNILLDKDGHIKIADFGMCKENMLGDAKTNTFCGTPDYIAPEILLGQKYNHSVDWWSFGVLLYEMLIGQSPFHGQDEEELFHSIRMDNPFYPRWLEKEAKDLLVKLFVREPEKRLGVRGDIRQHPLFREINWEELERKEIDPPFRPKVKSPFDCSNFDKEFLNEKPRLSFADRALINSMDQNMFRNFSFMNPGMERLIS

[7] = target: Cyclin-dependent kinase 1/cyclin B1 (Homo sapiens) (UniProt P06493+P14635); assay: Inhibition of CDK1/cyclin-B (unknown origin) at 1 uM relative to control; assay type: protein-complex assay; summary of the method: as §1
Sequence of Cyclin-dependent kinase 1/cyclin B1 (Homo sapiens) (P06493 whole entry, looked up): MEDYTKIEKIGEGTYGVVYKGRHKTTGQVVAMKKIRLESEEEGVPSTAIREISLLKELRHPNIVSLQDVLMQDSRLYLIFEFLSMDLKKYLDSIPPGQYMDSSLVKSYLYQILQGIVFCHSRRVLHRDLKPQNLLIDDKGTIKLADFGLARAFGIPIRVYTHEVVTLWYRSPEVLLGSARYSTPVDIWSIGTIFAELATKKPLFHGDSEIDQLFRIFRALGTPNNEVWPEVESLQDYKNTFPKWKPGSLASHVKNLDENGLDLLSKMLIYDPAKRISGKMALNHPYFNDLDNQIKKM
Sequence of Cyclin-dependent kinase 1/cyclin B1 (Homo sapiens) (P14635 whole entry, looked up): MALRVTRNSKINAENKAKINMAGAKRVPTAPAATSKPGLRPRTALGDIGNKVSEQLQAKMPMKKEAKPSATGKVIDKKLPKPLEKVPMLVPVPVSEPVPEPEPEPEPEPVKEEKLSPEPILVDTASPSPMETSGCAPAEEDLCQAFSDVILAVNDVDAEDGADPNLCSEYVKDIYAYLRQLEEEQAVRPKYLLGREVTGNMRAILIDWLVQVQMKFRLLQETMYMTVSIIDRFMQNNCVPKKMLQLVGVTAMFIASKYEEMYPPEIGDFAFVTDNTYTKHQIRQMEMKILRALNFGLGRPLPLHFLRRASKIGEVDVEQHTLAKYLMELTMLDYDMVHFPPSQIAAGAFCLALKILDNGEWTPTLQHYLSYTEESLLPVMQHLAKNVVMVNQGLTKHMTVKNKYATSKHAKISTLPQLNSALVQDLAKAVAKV

[8] = test system: MDA-MB-453; assay: Growth inhibition human MDA-MB-453 cells after 72 hrs by resazurin or MTT assay; assay type: functional; summary of the method: as §2
[9] = test system: HCT-116; assay: Growth inhibition human HCT-116 cells after 72 hrs by resazurin or MTT assay; assay type: functional; summary of the method: as §2
[10] = Growth inhibition human WI38 cells after 72 hrs by resazurin or MTT assay; assay type: cell-based; conditions: WI-38 cells
[11] = test system: MV4-11; assay: Growth inhibition of human MV4-11 cells after 72 hrs by resazurin staining based assay; assay type: functional
Summary of the method: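 MV4-11 leukaemia cells grown in medium with 10% FBS at 37 °C, 5% CO2. Growth was read by a 72-h resazurin viability assay. GI50 was obtained by nonlinear regression and reported as mean ± standard deviation of at least two replicates.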

[12] = target: CDK2/Cyclin A2 (Homo sapiens) (UniProt P24941+P20248); assay: Inhibition of CDK2/cyclin-A (unknown origin) at 1 uM; assay type: protein-complex assay; summary of the method: as §1
[13] = test system: COLO 205; assay: Growth inhibition human COLO 205 cells after 72 hrs by resazurin or MTT assay; assay type: functional; summary of the method: as §2
[14] = target: Glycogen synthase kinase-3 alpha (Homo sapiens, UniProt P49840); assay: Inhibition of human GSKalpha S449A mutant (2 to 3nd residues) using YRRAAVPPSPSLSRHSSPHQS(p) EDEEE as substrate incubated for 40 mins in presence of [gamma-33P]-ATP by scintillation counting method; summary of the method: as §3
Sequence of Glycogen synthase kinase-3 alpha (P49840 whole entry): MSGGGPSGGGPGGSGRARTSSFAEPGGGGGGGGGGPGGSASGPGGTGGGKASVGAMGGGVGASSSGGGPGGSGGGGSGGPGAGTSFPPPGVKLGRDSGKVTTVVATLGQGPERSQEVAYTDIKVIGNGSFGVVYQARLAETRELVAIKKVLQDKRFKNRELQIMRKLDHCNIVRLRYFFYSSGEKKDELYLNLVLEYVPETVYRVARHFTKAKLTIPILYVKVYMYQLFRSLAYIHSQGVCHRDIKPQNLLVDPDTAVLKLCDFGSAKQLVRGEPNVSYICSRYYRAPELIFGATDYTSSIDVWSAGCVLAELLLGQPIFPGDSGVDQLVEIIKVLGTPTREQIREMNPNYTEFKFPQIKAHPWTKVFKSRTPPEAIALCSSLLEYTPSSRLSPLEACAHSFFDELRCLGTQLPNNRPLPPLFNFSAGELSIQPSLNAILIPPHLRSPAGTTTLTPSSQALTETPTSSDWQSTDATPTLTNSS

[15] = test system: U-937; assay: Growth inhibition human U-937 cells after 72 hrs by resazurin or MTT assay; assay type: functional; summary of the method: as §2
[16] = target: CDK3/Cyclin E (Homo sapiens) (UniProt P24864+Q00526); assay: Inhibition of CDK3/cyclin-E (unknown origin) at 1 uM; assay type: protein-complex assay; summary of the method: as §1
Sequence of CDK3/Cyclin E (Homo sapiens) (P24864 whole entry, looked up): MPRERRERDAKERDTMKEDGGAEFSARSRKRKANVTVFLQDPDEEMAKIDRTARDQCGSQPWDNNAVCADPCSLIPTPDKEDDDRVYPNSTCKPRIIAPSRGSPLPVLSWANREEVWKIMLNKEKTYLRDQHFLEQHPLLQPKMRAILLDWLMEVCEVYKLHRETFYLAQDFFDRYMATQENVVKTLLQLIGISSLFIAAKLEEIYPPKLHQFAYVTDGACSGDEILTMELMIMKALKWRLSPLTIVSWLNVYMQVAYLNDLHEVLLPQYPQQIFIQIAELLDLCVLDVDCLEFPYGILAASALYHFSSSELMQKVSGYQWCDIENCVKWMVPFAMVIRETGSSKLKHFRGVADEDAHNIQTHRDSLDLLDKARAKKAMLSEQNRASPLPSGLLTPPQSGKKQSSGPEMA
Sequence of CDK3/Cyclin E (Homo sapiens) (Q00526 whole entry, looked up): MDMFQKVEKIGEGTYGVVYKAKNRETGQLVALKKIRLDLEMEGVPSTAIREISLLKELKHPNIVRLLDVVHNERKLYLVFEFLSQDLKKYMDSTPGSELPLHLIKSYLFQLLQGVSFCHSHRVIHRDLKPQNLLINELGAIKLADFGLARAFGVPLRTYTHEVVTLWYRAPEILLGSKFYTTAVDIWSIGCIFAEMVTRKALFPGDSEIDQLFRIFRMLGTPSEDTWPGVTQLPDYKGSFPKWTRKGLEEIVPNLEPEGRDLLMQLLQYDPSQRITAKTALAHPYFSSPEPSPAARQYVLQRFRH

[17] = Inhibition of CYP4501A in human liver microsomes using ethoxyresorufin O-deethylation as substrate by LC-MS/MS analysis
[18] = target: Cyclin-dependent kinase 4/cyclin D1 (Homo sapiens) (UniProt P11802+P24385); assay: Inhibition of CDK4/cyclin-D1 (unknown origin) at 1 uM; assay type: protein-complex assay; summary of the method: as §1
[19] = test system: Glycogen synthase kinase-3 beta (Homo sapiens), P49841 [UNDEFINED MUTATION]; assay: Inhibition of human GSKbeta H350L mutant (2 to 3nd residues) at 1 uM using YRRAAVPPSPSLSRHSSPHQS(p) EDEEE as substrate incubated for 40 mins in presence of [gamma-33P]-ATP by scintillation counting method relative to control
Sequence of Glycogen synthase kinase-3 beta (Homo sapiens), P49841 [UNDEFINED MUTATION] (P49841 whole entry, looked up, stated change not applied): as the sequence (P49841 whole entry) above
Summary of the method: (§4)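 Single-point screen of residual kinase activity (%) at 1 µM compound. Run as a contract radiometric [γ-33P]-ATP kinase assay, either the KinaseProfiler service or the HotSpot assay. ATP was set at the experimentally determined Km(ATP) of each kinase.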

[20] = target: CDK7/Cyclin H/MNAT1 (Homo sapiens) (UniProt P51946+P50613+P51948); assay: Inhibition of CDK7/cyclin H/MNAT1 (unknown origin) at 1 uM; assay type: protein-complex assay; summary of the method: as §1
[21] = target: T1, Cyclin-dependent kinase 5/CDK5 activator 1 (Homo sapiens); assay: Inhibition of CDK5/p35 (unknown origin) at 1 uM; assay type: protein-complex assay; summary of the method: as §1
[22] = target: T2, Protein kinase C theta type; assay: Inhibition of human full length PKCtheta at 1 uM using histone H1 as substrate incubated for 40 mins in presence of [gamma-33P]-ATP by scintillation counting method relative to control; summary of the method: as §4
Target sequence in this assay (Q04759 whole entry, looked up): as the sequence (Q04759 whole entry) above

[23] = test system: T47D; assay: Growth inhibition human T47D cells after 72 hrs by resazurin or MTT assay; assay type: functional; summary of the method: as §2
[24] = target: CDK8/Cyclin C (Homo sapiens, UniProt P49336); assay: Inhibition of CDK8/cyclin C (unknown origin) using RBER-IRStide as substrate incubated for 60 mins in presence of [gamma33P]ATP by scintillation counting method; assay type: protein-complex assay
[25] = test system: Glycogen synthase kinase-3 alpha (Homo sapiens), P49840 [UNDEFINED MUTATION]; assay: Inhibition of human GSKalpha S449A mutant (2 to 3nd residues) at 1 uM using YRRAAVPPSPSLSRHSSPHQS(p) EDEEE as substrate incubated for 40 mins in presence of [gamma-33P]-ATP by scintillation counting method relative to control; summary of the method: as §4
Sequence of Glycogen synthase kinase-3 alpha (Homo sapiens), P49840 [UNDEFINED MUTATION] (P49840 whole entry, looked up, stated change not applied): as the sequence (P49840 whole entry) above

[26] = test system: MCF7; assay: Growth inhibition human MCF7 cells after 72 hrs by resazurin or MTT assay; assay type: functional; summary of the method: as §2
[27] = target: CDK6/cyclin D3 (Homo sapiens) (UniProt P30281+Q00534); assay: Inhibition of CDK6/cyclin-D3 (unknown origin) at 1 uM; assay type: protein-complex assay; summary of the method: as §1
[28] = test system: PANC-1; assay: Growth inhibition human PANC-1 cells after 72 hrs by resazurin or MTT assay; assay type: functional; summary of the method: as §2
[29] = test system: A2780; assay: Growth inhibition human A2780 cells after 72 hrs by resazurin or MTT assay; assay type: functional; summary of the method: as §2
[30] = target: CDK18/Cyclin Y (Homo sapiens) (UniProt Q07002+Q8ND76); assay: Inhibition of CDK18/Cyclin Y (unknown origin) at 1 uM; assay type: protein-complex assay; summary of the method: as §1
[31] = test system: MOLM-13; assay: Growth inhibition human MOLM-13 cells after 72 hrs by resazurin or MTT assay; assay type: functional; summary of the method: as §2
[32] = test system: HT-29; assay: Growth inhibition human HT-29 cells after 72 hrs by resazurin or MTT assay; assay type: functional; summary of the method: as §2
[33] = target: Cyclin-Y/Cyclin-dependent kinase 16 (Homo sapiens) (UniProt Q00536+Q8ND76); assay: Inhibition of CDK16/Cyclin Y (unknown origin) at 1 uM; assay type: protein-complex assay; summary of the method: as §1
[34] = target: CDK17/Cyclin-Y (Homo sapiens) (UniProt Q00537+Q8ND76); assay: Inhibition of CDK17/Cyclin Y (unknown origin) at 1 uM; assay type: protein-complex assay; summary of the method: as §1
Sequence of CDK17/Cyclin-Y (Homo sapiens) (Q00537 whole entry): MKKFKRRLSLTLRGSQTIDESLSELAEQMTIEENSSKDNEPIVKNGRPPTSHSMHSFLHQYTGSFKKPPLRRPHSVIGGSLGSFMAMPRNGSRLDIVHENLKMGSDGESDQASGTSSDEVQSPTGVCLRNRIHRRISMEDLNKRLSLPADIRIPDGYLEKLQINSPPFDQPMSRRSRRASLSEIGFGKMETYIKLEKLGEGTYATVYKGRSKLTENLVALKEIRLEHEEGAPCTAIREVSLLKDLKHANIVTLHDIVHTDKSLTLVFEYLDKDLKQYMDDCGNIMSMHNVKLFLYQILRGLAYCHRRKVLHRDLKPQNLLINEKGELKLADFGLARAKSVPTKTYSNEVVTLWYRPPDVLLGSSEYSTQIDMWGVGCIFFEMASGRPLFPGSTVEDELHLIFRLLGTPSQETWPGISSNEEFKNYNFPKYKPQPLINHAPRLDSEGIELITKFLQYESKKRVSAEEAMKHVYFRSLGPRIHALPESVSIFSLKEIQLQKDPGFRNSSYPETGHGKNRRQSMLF
Sequence of CDK17/Cyclin-Y (Homo sapiens) (Q8ND76 2-341 partner limits assumed): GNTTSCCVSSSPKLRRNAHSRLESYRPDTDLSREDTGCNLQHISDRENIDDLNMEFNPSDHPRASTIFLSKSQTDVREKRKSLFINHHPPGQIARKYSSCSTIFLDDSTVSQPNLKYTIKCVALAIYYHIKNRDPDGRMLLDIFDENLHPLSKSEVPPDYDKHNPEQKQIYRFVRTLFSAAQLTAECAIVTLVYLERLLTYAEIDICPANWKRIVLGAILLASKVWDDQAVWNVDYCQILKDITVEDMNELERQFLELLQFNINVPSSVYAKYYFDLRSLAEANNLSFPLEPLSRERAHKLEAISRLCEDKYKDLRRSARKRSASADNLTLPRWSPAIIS

For `O=C1NCCC12CCN(c1c(Cl)cncc1-c1cc3ccccc3s1)CC2`, the inhibition [1] was “inactive”, the GI50 [2] was 34.2 µM and the inhibition [3] was “inactive”. For the same compound, the Ki [4] was 0.018 µM, the inhibition [5] was “inactive” and the Ki [6] was 0.134 µM. The inhibition [7] was “inactive”, the GI50 [8] was 17.4 µM and the GI50 [9] was 42.7 µM. The GI50 at 72 h [10] was 35 µM, the GI50 [11] was 0.58 µM and the inhibition [12] was “inactive”. For the same compound, the GI50 [13] was > 50 µM, the Ki [14] was 0.043 µM and the GI50 [15] was 2.69 µM. The inhibition [16] was “inactive”, the IC50 [17] was 16.6 µM and the inhibition [18] was “inactive”. For the same compound, the inhibition [19] was > 50%, the inhibition [20] was “inactive” and the inhibition [21] was “inactive”. The inhibition [22] was > 50%, the GI50 [23] was 17.9 µM and the Ki [24] was 0.014 µM. The inhibition [25] was > 50%, the GI50 [26] was > 50 µM and the inhibition [27] was “inactive”. The GI50 [28] was > 50 µM, the GI50 [29] was 17.6 µM and the inhibition [30] was “inactive”. For the same compound, the GI50 [31] was 5.81 µM, the GI50 [32] was 29.3 µM and the inhibition [33] was “inactive”. The inhibition [34] was “inactive”.
